Structures are written as SMILES.

The subject of assay [1] is Canis familiaris. The assay is described as follows: Positive inotropic activity after intravenous administration of 50 ug/kg (dose) to anesthetized dog. It is filed as functional, Canis lupus familiaris. In outline: (§1)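 Dogs were anesthetized and intubated. Compound was given through a saphenous vein cannula, in 0.9% saline, 0.5 h after the standard quinazoline at 50 µg/kg, following a 0.75 h equilibration. The cycle was repeated once control levels returned, with at least 0.5 h between doses. LVP was recorded by a Millar catheter via the carotid artery and differentiated to dP/dtmax. Results are % increase in dP/dtmax, and also potency relative to the standard in the same dog: (%drug/%standard)×(dose standard/dose drug).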

For assay [2], the system named is Canis familiaris. Briefly: Inotropic potencies relative to 4-[4-[2-(1,1-dioxo-2-isothiazolidinyl)ethyl]-1-piperidinyl]-6,7-dimethoxyquinazoline (50 ug/kg) in anesthetized dog. It is filed as functional, Canis lupus familiaris. In outline: as §1
Assay [3] relates to Canis familiaris. The assay is described as follows: 2.0 mg/kg of compound was administered orally to conscious adult Beagle dogs (n=4) and the effects on cardiac contractility was determined after 3 hr. It is filed as functional, Canis lupus familiaris, Heart. In outline:
(§2)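 Conscious dogs (n = 4) were dosed orally by gavage with a solution of compound. The QA interval is the time in ms from the ECG R wave to the up-stroke of the arterial pressure pulse, measured by computer. Recordings were taken every 0.16 h from 0.5 h predose to 4 h postdose. Each point is the mean of six consecutive 8-s sets. Results are the change from the mean predose value, as mean ± SEM.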

Assay [4] has as its system Canis familiaris. The assay is described as follows: 2.0 mg/kg of compound was administered orally to conscious adult Beagle dogs and the effects on cardiac contractility was determined after 1 hr. It is filed as functional, Canis lupus familiaris, Heart. In a few lines: as §2
Assay [5] concerns Canis familiaris. The assay is described as follows: Positive inotropic activity after intravenous administration of 10 ug/kg (dose) to anesthetized dog. Type of assay: functional, Canis lupus familiaris. In outline: as §1
Assay [6] deals with Canis familiaris. Briefly: 0.125 mg/kg of compound was administered orally to conscious adult Beagle dogs (n=4) and the effects on cardiac contractility was determined after 3 hr. Type of assay: functional, Canis lupus familiaris, Heart. In a few lines:
as §2

The test system of assay [7] is Canis familiaris. The assay is described as follows: 0.125 mg/kg of compound was administered orally to conscious adult Beagle dogs and the effects on cardiac contractility was determined after 1 hr. It is filed as functional, Canis lupus familiaris, Heart. In a few lines:
as §2

Assay [8] deals with Canis familiaris. The assay is described as follows: 0.5 mg/kg of compound was administered orally to conscious adult Beagle dogs (n=4) and the effects on cardiac contractility was determined after 3 hr. Type of assay: functional, Canis lupus familiaris, Heart. In a few lines: as §2
Assay [9] concerns Canis familiaris. Briefly: 0.5 mg/kg of compound was administered orally to conscious adult Beagle dogs and the effects on cardiac contractility was determined after 1 hr. It is filed as functional, Canis lupus familiaris, Heart. In outline:
as §2

For assay [10], the system named is Canis familiaris. Briefly: 0.25 mg/kg of compound was administered orally to conscious adult Beagle dogs (n=4) and the effects on cardiac contractility was determined after 3 hr. It is filed as functional, Canis lupus familiaris, Heart. In outline: as §2
The test system of assay [11] is Canis familiaris. Briefly: 0.25 mg/kg of compound was administered orally to conscious adult Beagle dogs and the effects on cardiac contractility was determined after 1 hr. Type of assay: functional, Canis lupus familiaris, Heart. More on the design: unit: ms. In outline:
as §2

In assay [12] the test system is Canis familiaris. Briefly: Positive inotropic activity after intravenous administration of 50 ug/kg (dose) to anesthetized dogs. Type of assay: functional, Canis lupus familiaris. In a few lines:
as §1

Assay [13] relates to Canis familiaris. Briefly: 0.25 mg/kg of compound was administered orally to conscious adult Beagle dogs and the effects on cardiac contractility was determined after 3 hr. It is filed as functional, Canis lupus familiaris, Heart. In outline: as §2
The test system of assay [14] is Canis familiaris. Briefly: Positive inotropic activity after intravenous administration of 12.5 ug/kg (dose) to anesthetized dog. Type of assay: functional, Canis lupus familiaris. In a few lines:
as §1

The test system of assay [15] is Canis familiaris. Briefly: Positive inotropic activity after intravenous administration of 25 ug/kg (dose) to anesthetized dog. It is filed as functional, Canis lupus familiaris.
In assay [16] the test system is Canis familiaris. Briefly: 0.25 mg/kg compound was administered orally to conscious adult Beagle dogs (n=4) and the effects on cardiac contractility was determined after 3 hr. It is filed as functional, Canis lupus familiaris, Heart. In a few lines: as §2

Consider `CC(=O)c1nc(C)cn1-c1cc(C)c2nc(O)ccc2c1`, for which the “Increase in dP/dTmax” value in assay [1] worked out at 15%. This compound came in with a Relative inotropic potency in [2] of 0.3.
As to `CC(=O)c1c(C)nc(C)n1-c1cc(C)c2nc(O)ccc2c1`, the “Decrease in QA interval” value in assay [3] came out at 10; in assay [4] it was 6. Further, the “Increase in dP/dTmax” value in assay [1] is given as 16%. For the same compound, the Relative inotropic potency in assay [2] turned out to be 0.4.
Take `Cc1nc(C)n(-c2cc(C)c3nc(O)ccc3c2)c1Cl`: the “Increase in dP/dTmax” value in assay [5] turned out to be 32%. The Relative inotropic potency in [2] is 2.9. The “Decrease in QA interval” value in [6] is recorded as 10; in assay [7] it was 12.
As for `CSc1c(C)nc(C)n1-c1cc(C)c2nc(O)ccc2c1`, the “Increase in dP/dTmax” value in assay [1] is 28%. This compound came in with a Relative inotropic potency in assay [2] of 0.9.
In the case of `Cc1cn(-c2cc(C)c3nc(O)ccc3c2)c(-c2ccccc2)n1`, the “Increase in dP/dTmax” value in [1] worked out at 15%. The compound also yielded a Relative inotropic potency in assay [2] of 0.3.
As to `Cc1cc(-n2cc(-c3ccccc3)nc2C)cc2ccc(O)nc12`, the “Decrease in QA interval” value in assay [8] stood at 10; in [9] it was 13. In [5], the “Increase in dP/dTmax” value is recorded as 15%. In [2], this compound showed a Relative inotropic potency of 2.4.
As to `CCC(=O)c1cn(-c2cc(C)c3nc(O)ccc3c2)c(C)n1`, in assay [1], the “Increase in dP/dTmax” value was 29%. In addition, in assay [2], the Relative inotropic potency came to 0.9.
With `Cc1cn(-c2cc(C)c3nc(O)ccc3c2)c(C#N)n1`, the “Increase in dP/dTmax” value in [5] is given as 53%. In [2], the Relative inotropic potency is listed as 4.1. Further, the “Decrease in QA interval” value in assay [10] and in [11] was 15 in each case.
For the compound `Cc1nc(C)n(-c2cc(C)c3nc(O)ccc3c2)c1Br`, the “Decrease in QA interval” value came out at 13 in assay [3] and 12 in [4]. Also, in [12], the “Increase in dP/dTmax” value is 26%. Further, the Relative inotropic potency in assay [2] is 0.7.
Turning to `Cc1cc(-n2cc(Cl)nc2C)cc2ccc(O)nc12`, the “Increase in dP/dTmax” value in assay [5] came to 50%. In addition, the Relative inotropic potency in assay [2] came out at 5.6.
Consider `Cc1cn(-c2cc(C)c3[nH]c(=O)ccc3c2)c(C)n1` [NANTERINONE], for which the “Decrease in QA interval” value in assay [13] was 17; in assay [11], 16. In addition, in assay [14], the “Increase in dP/dTmax” value was determined as 40%. For the same compound, the Relative inotropic potency in [2] turned out to be 7.6.
Consider `Cc1[nH]c(=O)c(C#N)cc1-c1ccncc1` [MILRINONE], for which the “Increase in dP/dTmax” value in assay [15] worked out at 46%. The compound also returned a Relative inotropic potency in [2] of 1.6. Besides, the entries for the “Decrease in QA interval” value in assay [11] and in assay [16] were 13 and 7, respectively.
Take `Cc1cc(-n2cc([S+](C)[O-])nc2C)cc2ccc(O)nc12` (stereo not given): in [1], the “Increase in dP/dTmax” value is given as 65%. In assay [2], this compound came in with a Relative inotropic potency of 0.7.
Consider `Cc1nc(C)n(-c2cc(C)c3nc(O)ccc3c2)c1C#N`, for which the “Increase in dP/dTmax” value in assay [1] is 70%. The compound further came in with a Relative inotropic potency in [2] of 1.1. Moreover, the “Decrease in QA interval” value in [10] was determined as 15; in [11], 11.
On to `Cc1nc(C)n(-c2cc(C)c3nc(O)ccc3c2)c1[S+](C)[O-]` (stereo not given), for which the “Increase in dP/dTmax” value in assay [1] is reported as 7%. In assay [2], the Relative inotropic potency stood at 0.2.
Turning to `CC(=O)c1cn(-c2cc(C)c3nc(O)ccc3c2)c(C)n1`, in assay [5], the “Increase in dP/dTmax” value is listed as 36%. The compound further displayed a Relative inotropic potency in assay [2] of 2.6. The results for the “Decrease in QA interval” value in assay [10] and in [11] were 19 and 17, respectively.
As to `Cc1cc(-n2cc(C(=O)C(C)C)nc2C)cc2ccc(O)nc12`, in assay [1], the “Increase in dP/dTmax” value came out at 24%. The compound further registered a Relative inotropic potency in [2] of 0.6.
In the case of `Cc1cn(-c2cc(C)c3nc(O)ccc3c2)c(I)n1`, the “Increase in dP/dTmax” value in assay [5] came out at 59%. Further, the Relative inotropic potency in assay [2] was 5.7.
Take `Cc1cc(-n2cc(I)nc2C)cc2ccc(O)nc12`: the “Increase in dP/dTmax” value in assay [5] is reported as 11%. This compound also had a Relative inotropic potency in assay [2] of 2.6.
Take `Cc1cc(-n2cc(C(=O)c3ccccc3)nc2C)cc2ccc(O)nc12`: in assay [1], the “Increase in dP/dTmax” value is recorded as 31%. The same compound displayed a Relative inotropic potency in assay [2] of 0.5.
On to `Cc1nc(C)n(-c2cc(C)c3nc(O)ccc3c2)c1I`, for which the “Increase in dP/dTmax” value in assay [1] is 17%. The same compound registered a Relative inotropic potency in assay [2] of 0.5.
Take `CSc1cn(-c2cc(C)c3nc(O)ccc3c2)c(C)n1`: in assay [5], the “Increase in dP/dTmax” value was 53%. In assay [2], this compound showed a Relative inotropic potency of 5.
Take `Cc1cc(-n2cc(S(C)(=O)=O)nc2C)cc2ccc(O)nc12`: the “Increase in dP/dTmax” value in assay [1] is 25%. The compound further came in with a Relative inotropic potency in assay [2] of 0.3.
As for `Cc1nc(C)n(-c2cc(C)c3nc(O)ccc3c2)c1S(C)(=O)=O`, in [1], the “Increase in dP/dTmax” value is reported as 5%. The Relative inotropic potency in [2] is on record as 0.1.
Turning to `Cc1cc(-n2cc(C#N)nc2C)cc2ccc(O)nc12`, in assay [5], the “Increase in dP/dTmax” value is on record as 30%. Also, the Relative inotropic potency in assay [2] is listed as 3. For the same compound, the “Decrease in QA interval” value in assay [6] and in [7] was 15 each time.
